Sampled rows, rich in hits. Any-hit rate of the full collection: about 2.9%.
TRPC6 act = mouse TRPC6 channel activation. Q61143. 310,000 compounds, 0.13% hits. HEK293-TRPC6 membrane potential dye fluorescence; stronger effect = higher value. B-score at 10 µM;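 active = B-score of the integrated fluorescence ratio above library mean plus 3 SD, and starting fluorescence ratio within library mean plus 5 SD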;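 also: higher score means more depolarization so channel activation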
TRPC4 inh = inhibitors of mouse TRPC4 channel; AID 2247; 300,000 compounds, 0.39% hits; Q9QUQ5; HEK293 TRPC4beta/mu-opioid, DAMGO-evoked Fluo4 calcium flux; stronger effect = lower value; B-score at 10 µM;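 active = B-score over 3 SD under the library average, no early fluorescence shift, positive overall ratio signal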
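Assay system: HEK293 cells with stable TRPC4beta plus mu-opioid receptor expression. Dosing: single dose. Measured by: Fluo4 Ca2+ flux fluorescence. Also added: DAMGO in two steps, submaximal then maximal. Read-out: B score from integrated Fluo4 fluorescence ratio.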
TRPC6 inhibitor = blocks the mouse TRPC6 cation channel; Q61143; HEK293-TRPC6, membrane potential dye, ACh-evoked depolarization; stronger effect = lower value; B-score at 10 µM; 310,000 compounds, 1.1% hits; AID 2553;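 active = B-score under library mean minus 3 SD, initial fluorescence not abnormally high, positive integrated signal ratio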;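 also: B-score derived from integrated fluorescence ratio over the kinetic read; more negative B-score means stronger inhibition of depolarization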
Kir21 block = inhibitors of mouse Kir2.1 inward-rectifier potassium channel; P35561; HEK293-Kir2.1, FluxOR thallium flux fluorescence; stronger effect = lower value; B-score at 10 µM; 310,000 compounds, 0.85% hits; AID 1672;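 active = fluorescence ratio B-score at or below minus 3 SD of library scores, with starting-brightness B-score within 2 SD, cut at about -4.2 in these data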;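 also: channel flux triggered by added potassium and thallium sulfate stimulus; B-score of peak minus minimum fluorescence over baseline after thallium stimulus; more negative B-score means stronger Kir2.1 block with less thallium influx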
Target sequence (P35561 whole entry, looked up): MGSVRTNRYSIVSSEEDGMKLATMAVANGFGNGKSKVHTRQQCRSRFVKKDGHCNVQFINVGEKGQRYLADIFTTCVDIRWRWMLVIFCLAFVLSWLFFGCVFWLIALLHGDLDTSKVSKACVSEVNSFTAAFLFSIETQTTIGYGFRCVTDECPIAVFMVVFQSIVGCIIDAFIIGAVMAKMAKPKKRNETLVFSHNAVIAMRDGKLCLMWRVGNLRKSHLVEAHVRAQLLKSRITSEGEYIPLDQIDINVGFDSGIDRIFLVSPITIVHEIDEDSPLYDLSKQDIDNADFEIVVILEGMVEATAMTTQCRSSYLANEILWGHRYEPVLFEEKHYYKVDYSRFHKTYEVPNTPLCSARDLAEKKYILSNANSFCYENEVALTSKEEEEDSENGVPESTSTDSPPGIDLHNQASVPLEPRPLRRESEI
TRPC4 potent = allosteric potentiators of mouse TRPC4 channel. HEK293 TRPC4beta/mu-opioid, DAMGO EC20, Fluo-4 Ca2+ flux; stronger effect = higher value. B-score at 10 µM. 310,000 compounds, 0.42% hits. AID 2227;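 active = B-score of calcium response area above 5 SD of library B-scores, with initial fluorescence ratio within 5 SD of library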
TRPC4 agonist = TRPC4 (mouse) channel activation; Q9QUQ5; HEK293 TRPC4beta/mu-opioid, Fluo4 calcium fluorescence; stronger effect = higher value; B-score at 10 µM; 310,000 compounds, 0.49% hits; AID 2237;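 active = B-score above 5 SD of library B-scores, and initial fluorescence ratio not above library mean plus 5 SD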;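 also: positive B-score marks a calcium rise read as TRPC4 activation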
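Material: TRPC4beta and mu-opioid receptor HEK293 stable cells | Incubation: 45 min room-temperature Fluo4 loading, 110 s read | Detection: Kinetic Fluo4 calcium fluorescence | Measure: Integrated baseline-normalised fluorescence ratio, converted to per-well B score | Benchmarks: Low control buffer alone, high control maximal DAMGO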
TRPC4 sel inh 2 = mouse TRPC4 off-target activity of TRPC6 inhibitors, second screen. shares compounds with TRPC6 inhibitor. HEK293 TRPC4/MOR, membrane potential dye fluorescence; channel activated by saturating DAMGO dose. inhibition, % at 10 µM. 920 compounds, 42% hits. AID 2776;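 active = compounds whose fluorescence signal differed from control wells by over 3 SD, either direction, in both duplicate plates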
TRPC4 spec = selectivity of TRPC6 inhibitors: effect on mouse TRPC4; AID 2777; HEK293 TRPC4/mu-opioid, membrane potential fluorescence; shares compounds with TRPC6 inhibitor; activity change, negative = inhibition, % at 10 µM; 920 compounds, 61% hits;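 active = rise or fall in signal beyond 3 SD of buffer-only wells in both replicate plates, either sign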;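 also: integrated kinetic ratio of fluorescence range over baseline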
HEK293 MPD ctr 2-1 = parental HEK293 nonspecific activity of TRPC6 inhibitors, second screen | shares compounds with TRPC6 inhibitor | parental HEK293 membrane potential dye fluorescence; maximal acetylcholine challenge after compound addition | signal change vs control, % at 10 µM | 920 compounds, 31% hits | AID 2779;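 active = membrane potential signal moving either way by over 3 SD of the maximum-effect control, in both duplicate plates, meaning non-specific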
HEK293 MPD ctr-1 = checks TRPC6 inhibitor effects in parental HEK293 cells. shares compounds with TRPC6 inhibitor. parental HEK293 membrane potential dye fluorescence. membrane potential signal change, % at 10 µM. 920 compounds, 60% hits. AID 2780;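 active = membrane potential signal shifting up or down by more than 3 SD of buffer-only wells, on both duplicate plates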
HEK293 MPD ctr-2 = checks TRPC6 modulator effects in parental HEK293 cells; membrane potential signal change, % at 10 µM; AID 488924; 2,400 compounds, 51% hits; membrane potential dye fluorescence; shares compounds with TRPC6 inhibitor;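 active = membrane potential signal moves up or down beyond 5 SD from buffer-only wells, on both duplicate plates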
HEK293 MPD ctr 2-2 = parental HEK293 nonspecific activity of TRPC6 modulators, second screen | shares compounds with TRPC6 inhibitor | AID 488926 | 2,400 compounds, 14% hits | membrane potential dye fluorescence; after compound, maximal acetylcholine stimulation | inhibition, % at 10 µM;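 active = membrane potential signal drops by more than 5 SD from the mean control signal, in both duplicate plates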
TRPC4 ctr mod = selectivity of TRPC6 modulators against mouse TRPC4; AID 488927; percent change from control (negative = decrease, positive = increase), % at 10 µM; 2,400 compounds, 69% hits; shares compounds with TRPC6 inhibitor; HEK293 TRPC4/mu-opioid, membrane potential fluorescence;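 active = membrane potential signal moved up or down beyond 5 SD of buffer control wells, in both duplicate plates, actives on both sides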
TRPC4 ctr inh 2 = mouse TRPC4 off-target activity of TRPC6 modulators, second screen; shares compounds with TRPC6 inhibitor; HEK293 TRPC4/mu-opioid, membrane potential dye fluorescence; stimulated with maximal-effect DAMGO; inhibition, % at 10 µM; 2,400 compounds, 55% hits; AID 488928;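 active = drop in membrane potential signal beyond 5 SD of the control wells in both duplicate plates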;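 also: TRPC4 counter screen for TRPC6 hits run under conditions tuned for TRPC6 not TRPC4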
TRPC6 inh conf = confirmation of mouse TRPC6 inhibitors | shares compounds with TRPC6 inhibitor | HEK293-TRPC6, membrane potential dye, ACh-evoked depolarization | inhibition, % at 10 µM | 3,300 compounds, 43% hits;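 active = fluorescence ratio falls more than 5 SD below the full-stimulation control mean, in both duplicate runs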;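 also: integrated fluorescence ratio of peak minus minimum over baseline after agonist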
TRPC6 act confirm = mouse TRPC6 activator confirmation. shares compounds with TRPC6 inhibitor. HEK293-TRPC6 membrane potential dye fluorescence, FDSS. activation, % at 10 µM. 2,800 compounds, 11% hits;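 active = ratio signal rise beyond 5 SD above unstimulated control wells' mean, seen in both duplicate runs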
Large screens that a line does not name were inactive (follow-up assays come after a bar, where shown).

COc1cccc(C(=O)Nc2ccc3nc(N4CCOCC4)cc(C)c3c2)c1	TRPC6 inhibitor -5.9 | HEK293 MPD ctr-2 -154% | HEK293 MPD ctr 2-2 inactive | TRPC4 ctr mod -26% | TRPC4 ctr inh 2 30% | TRPC6 inh conf inactive | TRPC6 act confirm inactive
O=C(C[n+]1cc2ccccc2c2ccccc21)c1ccccc1	TRPC4 inh -7, TRPC6 inhibitor -9.85, TRPC4 agonist 49 | TRPC4 sel inh 2 33.0% | TRPC4 spec 0.9% | HEK293 MPD ctr 2-1 inactive | HEK293 MPD ctr-1 -486.0% | TRPC6 inh conf inactive | TRPC6 act confirm inactive
CN(C)CCC(Oc1ccccc1OCc1ccccc1)c1ccccc1 (stereo unspecified)	TRPC6 inhibitor -5.86, Kir21 block -4.56 | HEK293 MPD ctr-2 257.0% | HEK293 MPD ctr 2-2 inactive | TRPC4 ctr mod 49.0% | TRPC4 ctr inh 2 85.0% | TRPC6 inh conf 43.5%
CCC1CCCCN1CCCNC(=O)c1c(O)nc2cc(C)ccn2c1=O (stereo unspecified)	none
Cc1cc(/C=C2\SC(=S)NC2=O)c(C)n1-c1ccc(O)cc1	TRPC6 act 27 | HEK293 MPD ctr-2 450% | HEK293 MPD ctr 2-2 inactive | TRPC4 ctr mod 70% | TRPC4 ctr inh 2 inactive | TRPC6 inh conf inactive | TRPC6 act confirm 126%
O=C(c1ccc(Cn2cc(Cl)cn2)o1)N1CCN(Cc2ccc3c(c2)OCO3)CC1	TRPC6 inhibitor -5.7 | HEK293 MPD ctr-2 98% | HEK293 MPD ctr 2-2 inactive | TRPC4 ctr mod 18% | TRPC4 ctr inh 2 inactive | TRPC6 inh conf 40%
O=C(NC1CCCCC1)C(c1ccc(F)cc1)N(CCN1CCOCC1)C(=O)c1ccc(-c2ccccc2)[nH]1 (stereo unspecified)	none
O=C(NCC(=O)N1CCOCC1)c1ccc(Cl)cc1	TRPC6 inhibitor -9.1 | HEK293 MPD ctr-2 inactive | HEK293 MPD ctr 2-2 inactive | TRPC4 ctr mod inactive | TRPC4 ctr inh 2 inactive | TRPC6 inh conf inactive | TRPC6 act confirm inactive
Cc1cc(C)cc(N(C(=O)c2csnn2)C(C(=O)NC2CCCCC2)c2ccccn2)c1 (stereo unspecified)	none
NCCCCCc1nnc(SC/C=C/c2ccccc2)o1	TRPC6 inhibitor -5.5 | HEK293 MPD ctr-2 102% | HEK293 MPD ctr 2-2 inactive | TRPC4 ctr mod 18% | TRPC4 ctr inh 2 inactive | TRPC6 inh conf inactive
Cc1ccc(C(=O)NNC(=O)CCN2C(=O)C3CCCCC3C2=O)cc1 (stereo unspecified)	none
